Assays:
[1] = AUC (0 to t) in […] mouse at 200 mg/kg, po after 24 hrs by LC/MS/MS analysis; format: ADME, organism-based; set-up: time < 24 hr, dose 200 mg/kg, route oral; conditions: plasma
[2] = Oral bioavailability in […] mouse at 100 mg/kg after 24 hrs by LC/MS/MS analysis; format: ADME, organism-based; conditions: in vivo
Summary of the method: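 Mouse 24-h exposure study with oral dosing at 100 mg/kg of the free form (not sodium salt). Formulated as a solution of 5% DMSO, 5% Cremophor EL, 15% PEG400, 15% HPCD and 60% water.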

[3] = AUC (0 to t) in […] mouse at 100 mg/kg, po after 24 hrs by LC/MS/MS analysis; format: ADME, organism-based; set-up: time < 24 hr, dose 100 mg/kg, route oral; conditions: plasma
[4] = Oral bioavailability in cynomolgus monkey at 5 mg/kg; format: ADME, organism-based, Macaca fascicularis; conditions: in vivo
Summary of the method: (§1)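 Single intravenous and oral doses given as the sodium salt in 5% DMSO/5% Cremophor EL/15% PEG400/15% HPCD/60% water. The iv/po doses were 10/20 mg/kg in mouse, 5.0/10 mg/kg in rat and 2.5/5.0 mg/kg in monkey. Oral AUCinf, iv t1/2 and clearance were also reported.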

[5] = AUC (0 to t) in […] mouse at 50 mg/kg, po after 24 hrs by LC/MS/MS analysis; format: ADME, organism-based; set-up: time < 24 hr, dose 50 mg/kg, route oral; conditions: plasma
[6] = test system: Mus musculus; test: AUC (0 to t) in […] mouse assessed as dimethylcarbamic acid 6-chloro-4-methyl-2-oxo-3-[3-(sulfamoylamino)benzyl]-2H-chromen-7-yl ester level at 200 mg/kg, po after 24 hrs by LC/MS/MS analysis; format: ADME, organism-based, Plasma; set-up: time < 24 hr, dose 200 mg/kg, route oral; conditions: in vivo
[7] = Oral bioavailability in BALB-nu/nu mouse at 20 mg/kg; format: ADME, organism-based; conditions: in vivo; summary of the method: as §1
[8] = AUC (infinity) in Crlj:CD rat at 10 mg/kg, po; format: ADME, organism-based; set-up: time infinity, dose 10 mg/kg, route oral; conditions: plasma
Summary of the method: (§2)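 The sodium salt was dosed iv and po: mouse 10/20 mg/kg, rat 5.0/10 mg/kg, monkey 2.5/5.0 mg/kg. Vehicle was 5% DMSO/5% Cremophor EL/15% PEG400/15% HPCD/60% water. AUCinf was taken after po dosing; t1/2 was taken after iv dosing.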

[9] = Oral bioavailability in Crlj:CD rat at 10 mg/kg; format: ADME, organism-based; conditions: in vivo; summary of the method: as §1
[10] = AUC (infinity) in cynomolgus monkey at 5 mg/kg, po; format: ADME, organism-based, Macaca fascicularis; set-up: time infinity, dose 5 mg/kg, route oral; conditions: plasma; summary of the method: as §2
[11] = AUC (infinity) in BALB-nu/nu mouse at 20 mg/kg, po; format: ADME, organism-based; set-up: time infinity, dose 20 mg/kg, route oral; conditions: plasma; summary of the method: as §2

| Compound | AUC(0-t) at 24 h [1] [µM·h] | AUC(0-t) at 24 h [3] [µM·h] | other results |
| --- | --- | --- | --- |
| Cc1c(Cc2cccc(N)c2)c(=O)oc2cc(OC(=O)N(C)C)c(Cl)cc12 | 29 | – | – |
| Cc1c(Cc2cccc(NS(N)(=O)=O)c2)c(=O)oc2cc(OC(=O)N(C)C)c(Cl)cc12 | 70 | – | – |
| CNS(=O)(=O)Nc1cccc(Cc2c(C)c3cc(Cl)c(OC(=O)N(C)C)cc3oc2=O)c1 | – | 17 | bioavailability [2]: 10%; bioavailability [4]: < 5% |
| Cc1c(Cc2cccc(NS(=O)(=O)N(C)C)c2)c(=O)oc2cc(OC(=O)N(C)C)c(Cl)cc12 | – | – | AUC(0-t) at 24 h [5]: 3 µM·h |
| Cc1c(Cc2cccc(NS(C)(=O)=O)c2)c(=O)oc2cc(OC(=O)N(C)C)c(Cl)cc12 | – | 41 | – |
| CCS(=O)(=O)Nc1cccc(Cc2c(C)c3cc(Cl)c(OC(=O)N(C)C)cc3oc2=O)c1 | – | 30 | – |
| CONS(=O)(=O)Nc1cccc(Cc2c(C)c3cc(Cl)c(OC(=O)N(C)C)cc3oc2=O)c1 | – | 62 | – |
| Cc1c(Cc2cccc(NS(=O)(=O)NCC(F)(F)F)c2)c(=O)oc2cc(OC(=O)N(C)C)c(Cl)cc12 | – | 26 | – |
| Cc1c(Cc2cccc(NS(=O)(=O)NCCC#N)c2)c(=O)oc2cc(OC(=O)N(C)C)c(Cl)cc12 | 25 | – | – |
| Cc1c(Cc2cccc(NS(=O)(=O)NCCO)c2)c(=O)oc2cc(OC(=O)N(C)C)c(Cl)cc12 | 14 | – | – |
| COCCNS(=O)(=O)Nc1cccc(Cc2c(C)c3cc(Cl)c(OC(=O)N(C)C)cc3oc2=O)c1 | 9 | – | AUCt [6]: 14 µM·h |
| CNS(=O)(=O)[N-]c1cccc(Cc2c(C)c3cc(Cl)c(OC(=O)N(C)C)cc3oc2=O)c1.[Na+] | – | 51 | bioavailability [2]: 31% |
| Cc1c(Cc2cccc(NS(N)(=O)=O)c2F)c(=O)oc2cc(OC(=O)N(C)C)c(F)cc12 | – | – | bioavailability [4]: 30%; bioavailability [7]: 51%; AUC(0-inf) [8]: 6 µM·h; bioavailability [9]: 62%; AUC(0-inf) [10]: 2.2 µM·h; AUC(0-inf) [11]: 26 µM·h |

— ChEMBL document CHEMBL3085763, “The sulfamide moiety affords higher inhibitory activity and oral bioavailability to a series of coumarin dual selective RAF/MEK inhibitors” (Bioorg Med Chem Lett, 2013)
